How the values were obtained:
Rattus norvegicus [1] = assay: Effect on homovanillic acid concentration in rat striatum, after 0.1 mg/kg sc administration; assay type: functional; conditions: route subcutaneous
How it was run: (§1)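 Male Wistar rats (~150 g) were given drug or apomorphine HCl sc and decapitated 1 h later. Striatal DOPAC and HVA were quantified by LC with electrochemical detection. Results are mean ± SE, five rats/group, P < 0.05.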

Rattus norvegicus [2] = assay: Effect on concentration of 5HIAA in rat brain striatum after 0.3 mg/kg sc administration; assay type: functional, organism-based; parameters: dose 0.3 mg/kg
How it was run: (§2)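 Male Wistar rats (~150 g) were injected sc with drug in dilute HCl and decapitated 1 h later. Hypothalamus and striatum were dissected and frozen on dry ice. […] Results are mean ± SE, five rats/group, P < 0.05.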

Rattus norvegicus [3] = assay: Effect of Metergoline on the elevation of serum corticosterone, after sc administration (1.0 mg/kg) No pretreatment; assay type: functional, organism-based
How it was run: (§3)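 Male Wistar rats (~150 g) received metergoline (3 mg/kg, ip) or no pretreatment. Drug was given sc in dilute HCl 1 h later, and rats were decapitated 1 h after that. Serum corticosterone was determined spectrofluorometrically. Results are mean ± SE, five rats/group, P < 0.05 versus the corresponding control.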

Rattus norvegicus [4] = assay: Decreased accumulation of 5-hydroxytryptophan after decarboxylase inhibition in the hypothalamus of rat at a dose 0mg/Kg, sc; assay type: functional, organism-based
How it was run: (§4)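 Male Wistar rats (~150 g) got drug sc in dilute HCl. NSD 1015 (100 mg/kg, ip) was given 30 min after drug and 30 min before decapitation. Hypothalamic 5-HTP was measured by LC with electrochemical detection. Results are mean ± SE, five rats per treated group and six controls; significance at P < 0.01.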

Rattus norvegicus [5] = assay: Effect on 5-hydroxyindoleacetic acid in rat whole brain, after sc administration (0.01 mg/kg dose) (experiment 2); assay type: functional, organism-based
How it was run: (§5)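 Drug was given sc in dilute HCl to male Wistar rats (~150 g), with decapitation 1 h later. Whole brains were frozen on dry ice and held at −15 °C. […] Results are mean ± SE, five rats/group, P < 0.05 versus vehicle control.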

Rattus norvegicus [6] = assay: Effect of Metergoline on the elevation of serum corticosterone, after sc administration (0.1 mg/kg) Metergoline pretreament; assay type: functional, organism-based; how it was run: as §3
Rattus norvegicus [7] = assay: Decreased accumulation of 5-hydroxytryptophan after decarboxylase inhibition in the hypothalamus of rat at a dose 0.03mg/Kg, sc; assay type: functional, organism-based; how it was run: as §4
Rattus norvegicus [8] = assay: Effect on serotonin in rat whole brain, after sc administration (1 mg/kg dose) (experiment 1); assay type: functional, organism-based
Rattus norvegicus [9] = assay: Effect on serotonin in rat whole brain, after sc administration (0 mg/kg dose) (experiment 1); assay type: functional, organism-based; how it was run: as §5
Rattus norvegicus [10] = assay: Effect of Metergoline on the elevation of serum corticosterone, after sc administration (0.03 mg/kg) No pretreatment; assay type: functional, organism-based; how it was run: as §3
Rattus norvegicus [11] = assay: Minimum effective dose required to increase (MED) corticosterone in rat serum, sc; assay type: functional; conditions: read-out: MED
How it was run: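 Male Wistar rats (~150 g). Compound in dilute HCl given sc at graded doses 1 h before decapitation. Whole-brain 5-HIAA measured by LC with electrochemical detection; serum corticosterone measured spectrofluorometrically. Minimum effective dose is the lowest dose giving a significant difference from control (P < 0.05).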

Rattus norvegicus [12] = assay: Effect of Metergoline on the elevation of serum corticosterone, after sc administration (0.03 mg/kg) Metergoline pretreament; assay type: functional, organism-based; how it was run: as §3
Rattus norvegicus [13] = assay: Effect on homovanillic acid concentration in rat striatum, after 0.03 mg/kg sc administration; assay type: functional; conditions: route subcutaneous; how it was run: as §1
Rattus norvegicus [14] = assay: Effect of Metergoline on the elevation of serum corticosterone, after sc administration (0.3 mg/kg) Metergoline pretreament; assay type: functional, organism-based; how it was run: as §3
Rattus norvegicus [15] = assay: Effect on serum corticosterone in serum of rats after sc administration (0.3 mg/kg dose) (experiment 1); assay type: functional, organism-based
How it was run: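 Male Wistar rats (~150 g) housed at 24 °C with lights 7 a.m.–7 p.m. Compound in dilute HCl given sc 1 h before decapitation. Serum corticosterone measured spectrofluorometrically, μg/100 mL. Five rats per group, mean ± SE. Significance set at P < 0.05 versus the vehicle control.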

Rattus norvegicus [16] = assay: Effect on 5-hydroxyindoleacetic acid in rat whole brain, after sc administration (0 mg/kg dose) (experiment 2); assay type: functional, organism-based; how it was run: as §5
Rattus norvegicus [17] = assay: Effect on 3,4-dihydroxyphenylacetic acid concentration in rat striatum, after 0.1 mg/kg sc administration; assay type: functional; conditions: route subcutaneous; how it was run: as §1
Rattus norvegicus [18] = assay: Decreased accumulation of 5-hydroxytryptophan after decarboxylase inhibition in the hypothalamus of rat at a dose 0.3 mg/Kg, sc; assay type: functional, organism-based; how it was run: as §4
Rattus norvegicus [19] = assay: Effect on concentrations of serotonin in rat brain hypothalamus after 0.3 mg/kg sc administration; assay type: functional, organism-based; parameters: dose 0.3 mg/kg; how it was run: as §2
Rattus norvegicus [20] = assay: Effect of Metergoline on the elevation of serum corticosterone, after sc administration (0 mg/kg) No pretreatment; assay type: functional, organism-based; how it was run: as §3
Rattus norvegicus [21] = assay: Effect on 5-hydroxyindoleacetic acid in rat whole brain, after sc administration (1 mg/kg dose) (experiment 1); assay type: functional, organism-based; how it was run: as §5
Rattus norvegicus [22] = assay: Effect on 3,4-dihydroxyphenylacetic acid concentration in rat striatum, after 0.3 mg/kg sc administration; assay type: functional; conditions: route subcutaneous; how it was run: as §1
Rattus norvegicus [23] = assay: Effect on serotonin in rat whole brain, after sc administration (0.3 mg/kg dose) (experiment 1); assay type: functional, organism-based
Rattus norvegicus [24] = assay: Effect of Metergoline on the elevation of serum corticosterone, after sc administration (1.0 mg/kg) Metergoline pretreament; assay type: functional, organism-based; how it was run: as §3

**Q.** Which results are given for `C[C@@H]1C=C2c3cccc4c3[C@@H](CN4)C[C@H]2N(C)C1`?
**A.** Homovanillic acid concentration (Rattus norvegicus [1]): 3.65 nM/g; Concentration (Rattus norvegicus [2]): < 2.38 mg/kg; Serum corticosterone (Rattus norvegicus [3]): 70.8 µg/mL; Concentration (Rattus norvegicus [4]): 1.92 nM/g; Concentration (Rattus norvegicus [5]): 2.2 nM/g; Serum corticosterone (Rattus norvegicus [6]): 46.8 µg/mL; Concentration (Rattus norvegicus [7]): 1.19 nM/g; Concentration (Rattus norvegicus [8]): 3.02 nM/g; Concentration (Rattus norvegicus [9]): 2.32 nM/g; Serum corticosterone (Rattus norvegicus [10]): 6.5 µg/mL; minimal effective dose (Rattus norvegicus [11]): 0.1 mg/kg; Serum corticosterone (Rattus norvegicus [12]): 22.1 µg/mL; Homovanillic acid concentration (Rattus norvegicus [13]): 2.89 nM/g; Serum corticosterone (Rattus norvegicus [14]): 50.2 µg/mL; Concentration (Rattus norvegicus [15]): 46.6 nM/g; Concentration (Rattus norvegicus [16]): 2.2 nM/g; DOPAC concentration (Rattus norvegicus [17]): 4.44 nM/g; Concentration (Rattus norvegicus [18]): 0.71 nM/g; Concentration (Rattus norvegicus [19]): 4.78 mg/kg; Serum corticosterone (Rattus norvegicus [20]): 4.3 µg/mL; Concentration (Rattus norvegicus [21]): 1.47 nM/g; DOPAC concentration (Rattus norvegicus [22]): 4.62 nM/g; Concentration (Rattus norvegicus [23]): 2.95 nM/g; Serum corticosterone (Rattus norvegicus [24]): 61.2 µg/mL
